Screens as filed in PubChem.
CRFBP-R2 block: blocks CRF-induced signaling of the CRF-BP/CRF-R2 complex; HEK293 CRF-R2/CRF-BP, CRF-induced calcium fluorescence; inhibition, % at 11.8 µM; hit rate 0.59% among 350,000; AID 588475;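 active = inhibition of the ligand-induced calcium signal above about 50% at the single tested concentration, limit read from the data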
HNF4A DNA FP: change in binding of human HNF4 alpha to DNA | hit rate 0.3% among 360,000 | AID 1224865 | activity change, % at 10 µM | HNF4a-FITC DNA binding, fluorescence polarization, 1 h; in the data active = activity change above about 30%, passing the limit was not always enough
Target sequence (P41235 whole entry, looked up): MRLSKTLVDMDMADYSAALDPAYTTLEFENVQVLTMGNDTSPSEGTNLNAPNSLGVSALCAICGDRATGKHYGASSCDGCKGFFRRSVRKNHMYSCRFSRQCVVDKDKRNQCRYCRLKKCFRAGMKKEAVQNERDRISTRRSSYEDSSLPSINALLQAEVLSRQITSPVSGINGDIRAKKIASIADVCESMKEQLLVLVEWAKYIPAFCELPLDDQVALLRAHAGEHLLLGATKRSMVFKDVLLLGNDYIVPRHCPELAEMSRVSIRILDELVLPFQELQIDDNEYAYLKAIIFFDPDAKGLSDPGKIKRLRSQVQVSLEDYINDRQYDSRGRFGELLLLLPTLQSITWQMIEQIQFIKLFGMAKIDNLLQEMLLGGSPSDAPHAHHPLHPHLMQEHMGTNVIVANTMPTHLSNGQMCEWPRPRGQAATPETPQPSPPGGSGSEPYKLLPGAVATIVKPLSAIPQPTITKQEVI
TPT1 inhibitor: blocks Candida albicans tRNA 2'-phosphotransferase. recombinant caTPT1, FP RNA substrate dephosphorylation. hit rate 0.81% among 300,000. inhibition, % at 5 µM;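 active = inhibition above the mean of all tested compounds plus 3 SD, set per screening campaign, cut at about 24% in these data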;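 also: plate controls were DMSO alone for no effect and ferristatin control at 100 nM for full effect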
Rpn11 inh: Rpn11 (human) deubiquitinase inhibition | O00487 | calls only at 20 µM | hit rate 0.59% among 360,000 | AID 588493 | human 26S proteasome, Ub4-pepOG fluorescence polarization; 20S core pre-blocked with epoxomicin;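 active = inhibition at 20 µM, scaled to each plate's controls, above about 33%, limit read from the data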
CRFBP-R2 agonist: CRF-BP/CRF-R2 complex agonism; HEK293 CRF-R2/CRF-BP, calcium dye fluorescence (FLIPR); percent of saturating CRF peptide response; activation, % at 13.2 µM; hit rate 0.46% among 350,000;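 active = activation of at least 50%, plus an integration ratio under a set limit after plate pattern correction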;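 also: plate controls were neutral control wells without compound for no effect and CRF at EC100 for full effect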
CSN inh: CSN deneddylation inhibition; inhibition, % at 12.5 µM; Purified CSN, SCF-Nedd8-OG deneddylation, fluorescence polarization; AID 651999; Q92905; hit rate 0.38% among 360,000;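 active = pattern-corrected inhibition above about 35%, with an unprinted fluorescence ratio check between 0.5 and 1.5, limit read from the data, passing the limit was not always enough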;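 also: 0% = enzyme with substrate and 100% = substrate without enzyme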
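Assay system: Purified human Csn5 enzyme expressed in HEK293T cells | Amount: Enzyme 0.24 nM | Measured by: Fluorescence polarization readout | Medium: Tris/NaCl/DTT buffer, pH 7.5 | Compound dosing: One concentration, 12.5 µM, 0.25% DMSO | Times: 90 min incubation of compound, enzyme and substrate at room temperature | Control set: no-enzyme wells high, enzyme-with-substrate wells low | Read-out: % inhibition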
Rpn11 inh conf: confirmation of human proteasome Rpn11 inhibitors. shares compounds with Rpn11 inh. purified human 26S proteasome, Ub4-pepOG fluorescence polarization; proteasome pretreated with epoxomicin. inhibition, % at 20 µM. hit rate 29% among 1,900
MMP-2 inh: counter-screen for RPN11 inhibitors: inhibition of human MMP-2; recombinant MMP-2, FRET peptide cleavage fluorescence; inhibition, % at 20 µM; shares compounds with Rpn11 inh; hit rate 4% among 1,900; AID 602330;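 also: human MMP-2 activated beforehand with APMA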
Thrombin inh: blocks bovine thrombin, flagging nonselective RPN11 hits; shares compounds with Rpn11 inh; bovine thrombin cleavage of Ub4-pepOG, fluorescence polarization; inhibition, % at 20 µM; hit rate 13% among 1,900; AID 602333;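 active = mean inhibition at least 40% at 20 µM, or signal 3 deviations below plate average, so some actives read negative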;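 also: plate controls were thrombin with DMSO for no effect and buffer wells lacking thrombin for full effect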
Active calls of the source: *; i = inactive; . = no result given; + = active, no number. Compounds with a hit are over-represented: about 2.3% of the library has one in this group of screens. Rule as the data show it, unless noted: active = inhibition above about 40%; inactive = the rest.

SMILES	CRFBP-R2 block	HNF4A DNA FP	TPT1 inhibitor	Rpn11 inh	CRFBP-R2 agonist	CSN inh	Rpn11 inh conf	MMP-2 inh	Thrombin inh
COc1ccc(CNC(=O)COC(=O)c2n[nH]c3ccccc23)cc1OC	1	1	2	i	0	1	.	.	.
O=C(Nc1ccc2c(c1)CCC2)c1ccc(Br)o1	7	-5	-7	+	-2	4	-19	11	-1
COc1cc(/C=C2\SC(=O)N(CC(=O)Nc3ccc(C)cc3)C2=O)cc(Cl)c1OCC(=O)O	22	-4	6	+	1	20	4	-12	25
CC(=O)c1ccc(S(=O)(=O)N2CCN(C(=O)c3ccc(COc4ccccc4)o3)CC2)cc1	3	7	.	i	2	3	.	.	.
CCOc1cc(C(c2c(C)[nH][nH]c2=O)c2c(C)[nH][nH]c2=O)ccc1OS(=O)(=O)c1ccc(C)cc1	5	12	-3	+	-2	2	20	16	-13
COCCNC(=O)c1c(N)n(CCCn2ccnc2)c2nc3ccccc3nc12	26	3	-2	+	-2	0	-18	-17	-15
CCC1(c2ccccc2)NC(=O)N(CC(=O)Nc2ccc3c(c2)CCC3)C1=O (stereo unspecified)	-33	-1	.	i	-2	1	.	.	.
N#Cc1c(N)nc(SCc2ccncc2)c(C#N)c1-c1cccs1	34	3	-2	i	8	-3	.	.	.
COc1ccc(OC)c(C=C2CCc3ccccc3C2=O)c1	.	-3	.	i	.	-8	.	.	.
CCOC(=O)CCC(=O)Nc1ccc([N+](=O)[O-])cc1C	49	30*	5	+	-6	-8	-8	-31	-10
C=CCNC(=S)NNC(=O)c1cccn(Cc2ccc(Cl)cc2Cl)c1=O	-61	-3	1	i	18	-2	.	.	.
COc1ccc(CCn2c(C)cc3c(c2=O)C(c2ccc4c(c2)OCO4)C(C#N)=C(N)O3)cc1OC (stereo unspecified)	16	-1	-2	i	-1	0	.	.	.
NS(=O)(=O)c1cccc(NC(=S)NC(=O)C23CC4CC(CC(C4)C2)C3)c1	-35	-2	-2	i	-2	31	.	.	.
COc1ccc(-c2nnc(SCC(=O)Nc3sc4c(c3C#N)CCC4)n2CC2CCCO2)cc1 (stereo unspecified)	1	2	.	i	-3	3	.	.	.
O=C(NCCCN1CCCC1)c1ccc(CS(=O)(=O)c2ccc(Br)cc2)o1	14	12	2	i	-6	2	.	.	.
O=C(NCc1ccc(Cl)cc1)c1ccc(OCC2CCCO2)cc1 (stereo unspecified)	-3	-7	-2	+	1	1	-3	-17	-10
O=C(NCCN1CCCCCC1)c1ccc(CS(=O)(=O)c2ccc(Br)cc2)o1	-1	7	-1	+	0	5	32	14	13
CCOC(=O)c1[nH]c2ccccc2c1NC(=O)C1CCCC1	20	-2	0	i	4	4	.	.	.
O=C(c1ccc(Cl)cc1)c1cn[nH]c1-c1ccccc1O	-1	6	-1	+	0	-1	-3	0	5
Cc1cc(C(=O)N/N=C/c2ccc(-c3cccc(Cl)c3Cl)o2)n[nH]1	-16	13	1	+	2	-3	22	-34	-13
COc1cc(-c2cc(-c3ccc(F)cc3)nc(N)c2C#N)ccc1O	10	83*	-1	+	-1	-8	0	-12	-7
CC(Nc1ccc(Br)cn1)c1cc(Cl)ccc1O (stereo unspecified)	-5	30	.	+	-2	-6	6	8	4
Cc1ccc(SCCNC(=O)CN2C(=O)c3ccccc3S2(=O)=O)cc1	5	0	-2	i	6	2	.	.	.
CN1CCCCCC1=Nc1ccc([N+](=O)[O-])cc1	-2	0	1	i	0	1	.	.	.
CCN=C1S/C(=C\c2ccc(O)c(OCC)c2)C(=O)N1CC	9	3	1	i	3	-4	.	.	.
SMILES	CRFBP-R2 block	HNF4A DNA FP	TPT1 inhibitor	Rpn11 inh	CRFBP-R2 agonist	CSN inh	Rpn11 inh conf	MMP-2 inh	Thrombin inh
COc1cc([N+](=O)[O-])cc(/C=N/NC(=O)c2ccc(NC(=O)c3ccc(C)cc3)cc2)c1O	13	-5	.	+	-1	-7	26	14	4
O=C(CS(=O)CC(=O)Nc1cccc2c1CCCC2)Nc1ccc(F)cc1 (stereo unspecified)	-34	2	0	i	1	-2	.	.	.
O=C(Nc1nc2ccc(S(=O)(=O)N3CCCCC3)cc2s1)c1cccnc1	-14	7	4	+	0	2	6	-9	-2
Nc1c(-c2ccccc2)c(CSc2nc3ccccc3[nH]2)nn1-c1cccc(Cl)c1	-3	13	2	+	-2	-2	42*	25	18
COc1ccc2cc(C(=O)Nc3ccc(Cl)cc3)sc(=O)c2c1OC	7	3	3	+	0	23	39	33	-12
O=C(Nc1ccccc1N1CCCCC1)c1ccc(-c2cccc(Cl)c2)o1	10	3	0	i	0	0	.	.	.
Cc1ccc(CN(C(=O)c2csnn2)C(C(=O)NC2CCCC2)c2ccccn2)cc1 (stereo unspecified)	1	1	3	+	2	-6	-23	-39	-20
COC(=O)c1ccc(C)c(NC(=O)CSc2sc3c(O)cc(=O)[nH]c3c2C#N)c1	-4	-19	5	+	-1	13	24	24	-5
CC(C)Oc1cccc(C(=O)NC(=S)Nc2ccc(N3CCN(C)CC3)cc2)c1	-18	5	-4	i	-1	1	.	.	.
COc1ccc(NC(=S)NNC(=O)c2ccc(S(=O)(=O)N3CCOCC3)cc2)cc1	-13	5	4	i	0	-15	.	.	.
COC1=C/C(=C/c2c(N)n3nc(CC(=O)N4CCCC4)sc3nc2=O)C=CC1=O	-34	17	13	+	18	15	28	-15	36
CC1=C(C(=O)N(C)C)CC(CC(=O)NC2CCCCC2)C(=O)N1Cc1ccc(C(C)(C)C)cc1 (stereo unspecified)	6	4	.	i	-1	-1	.	.	.
